Reference: ChEMBL document CHEMBL1255434, “Heat stress cognate 70 host protein as a potential drug target against drug resistance in hepatitis B virus” (Antimicrob Agents Chemother, 2010)
Calls of active or inactive are those of the source. The calls are words filed in the database; no cut-off is given here.

Key:
Hepatitis B virus [1] = assay: Antiviral activity against Hepatitis B virus infected in human HepG2(2.2.15) cells assessed as decrease in intracellular viral DNA level at 2.16 uM after 72 hrs by RT-PCR analysis; type: functional, organism-based
Method in brief: (§1)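 HepG2.2.15 cells (HBV genome-transfected, MEM + 10% FBS) treated 72 h with drug alone or in two-drug combination. Entecavir 0.6 μg/ml (2.16 μM), adefovir 3 μg/ml (5.9 μM), lamivudine 3 μg/ml (13 μM), oxymatrine 30 μg/ml (113 μM). Intracellular HBV DNA by SYBR Green real-time PCR, relative to untreated. Experiment repeated twice; means and SD, Student's t test.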

Hepatitis B virus [2] = assay: Antiviral activity against Hepatitis B virus infected in human HepG2(2.2.15) cells assessed as decrease in intracellular viral DNA level at 13 uM after 72 hrs by RT-PCR analysis; type: functional, organism-based; method in brief: as §1
[3] = Decrease in HscA70-mRNA expression in Hepatitis B virus infected in human HepG2(2.2.15) cells at 13 uM after 24-36 hrs by RT-PCR analysis; type: functional, cell-based

C=C1[C@H](CO)[C@@H](O)C[C@@H]1n1cnc2c(=O)[nH]c(N)nc21
Activity (Hepatitis B virus [1]): Active

Nc1ccn([C@@H]2CS[C@H](CO)O2)c(=O)n1
Activity (Hepatitis B virus [2]): Active
Activity [3]: inactive
